Each block holds one compound with its values, some of them ahead of it. The source made the active and inactive calls. No cut-off for these calls is given here.
Tests used:
[1] = biological target: Ribosomal protein S6 kinase alpha-4 (Homo sapiens) (UniProt O75676); test: Inhibition of RPS6KA4 kinase domain 2 (unknown origin) assessed as residual enzyme activity at 10 uM by Ambit kinase binding assay relative to control
[2] = biological target: Serine/threonine-protein kinase ULK3 (Homo sapiens) (UniProt Q6PHR2); test: Inhibition of ULK3 (unknown origin) assessed as residual enzyme activity at 10 uM by Ambit kinase binding assay relative to control
Sequence of Serine/threonine-protein kinase ULK3 (Homo sapiens) (Q6PHR2 whole entry): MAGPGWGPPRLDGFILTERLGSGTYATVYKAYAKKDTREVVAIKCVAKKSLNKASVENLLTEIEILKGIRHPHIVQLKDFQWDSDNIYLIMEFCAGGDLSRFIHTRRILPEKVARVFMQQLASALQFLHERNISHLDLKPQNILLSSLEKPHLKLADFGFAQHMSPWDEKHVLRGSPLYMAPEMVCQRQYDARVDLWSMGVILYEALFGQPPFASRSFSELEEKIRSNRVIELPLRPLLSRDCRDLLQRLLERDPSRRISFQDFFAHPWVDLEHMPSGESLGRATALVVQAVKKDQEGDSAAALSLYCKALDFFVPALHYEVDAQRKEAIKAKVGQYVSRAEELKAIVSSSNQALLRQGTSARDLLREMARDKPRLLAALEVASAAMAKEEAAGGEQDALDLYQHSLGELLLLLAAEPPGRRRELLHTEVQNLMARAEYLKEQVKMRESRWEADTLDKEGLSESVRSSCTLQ

[3] = biological target: BMP-2-inducible protein kinase (Homo sapiens) (UniProt Q9NSY1); test: Inhibition of BIKE (unknown origin) assessed as residual enzyme activity at 10 uM by Ambit kinase binding assay relative to control
Sequence of BMP-2-inducible protein kinase (Homo sapiens) (Q9NSY1 whole entry, looked up): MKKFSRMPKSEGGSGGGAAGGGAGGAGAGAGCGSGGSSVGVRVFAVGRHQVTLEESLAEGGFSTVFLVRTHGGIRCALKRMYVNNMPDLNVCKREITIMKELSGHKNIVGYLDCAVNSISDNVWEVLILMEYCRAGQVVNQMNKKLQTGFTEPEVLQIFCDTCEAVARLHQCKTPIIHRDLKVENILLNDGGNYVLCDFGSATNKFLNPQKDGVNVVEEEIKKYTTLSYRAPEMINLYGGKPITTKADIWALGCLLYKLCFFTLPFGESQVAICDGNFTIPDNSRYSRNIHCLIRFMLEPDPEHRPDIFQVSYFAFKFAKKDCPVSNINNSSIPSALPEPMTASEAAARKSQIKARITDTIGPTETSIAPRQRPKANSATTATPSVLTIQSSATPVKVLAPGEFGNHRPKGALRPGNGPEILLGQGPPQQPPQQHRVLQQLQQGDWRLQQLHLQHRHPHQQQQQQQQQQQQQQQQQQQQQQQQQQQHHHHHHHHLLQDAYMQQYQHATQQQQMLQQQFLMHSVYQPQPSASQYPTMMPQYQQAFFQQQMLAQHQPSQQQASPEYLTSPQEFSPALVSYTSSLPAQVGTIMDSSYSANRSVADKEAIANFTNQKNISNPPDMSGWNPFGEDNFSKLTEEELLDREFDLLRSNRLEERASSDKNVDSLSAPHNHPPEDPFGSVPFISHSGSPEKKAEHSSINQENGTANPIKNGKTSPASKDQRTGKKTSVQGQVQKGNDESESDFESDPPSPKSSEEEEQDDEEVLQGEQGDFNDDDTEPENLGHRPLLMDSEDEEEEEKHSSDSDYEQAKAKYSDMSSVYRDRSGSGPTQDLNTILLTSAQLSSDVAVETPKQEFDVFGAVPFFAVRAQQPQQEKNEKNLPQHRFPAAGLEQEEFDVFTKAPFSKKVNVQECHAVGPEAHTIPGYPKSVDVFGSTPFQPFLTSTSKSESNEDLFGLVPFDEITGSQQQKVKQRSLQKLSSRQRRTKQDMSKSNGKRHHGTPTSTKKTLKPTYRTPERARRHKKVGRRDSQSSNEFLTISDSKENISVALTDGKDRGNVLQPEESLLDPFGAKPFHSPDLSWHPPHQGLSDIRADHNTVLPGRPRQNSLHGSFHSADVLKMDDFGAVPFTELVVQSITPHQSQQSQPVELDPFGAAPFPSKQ

[4] = biological target: Cyclin-dependent kinase 7 (Homo sapiens) (UniProt P50613); test: Inhibition of CDK7 (unknown origin) assessed as residual enzyme activity at 10 uM by Ambit kinase binding assay relative to control
[5] = biological target: Tyrosine-protein kinase Blk (Homo sapiens) (UniProt P51451); test: Inhibition of BLK (unknown origin) assessed as residual enzyme activity at 10 uM by Ambit kinase binding assay relative to control
[6] = biological target: Dual specificity mitogen-activated protein kinase kinase 3 (Homo sapiens) (UniProt P46734); test: Inhibition of MEK3 (unknown origin) assessed as residual enzyme activity at 10 uM by Ambit kinase binding assay relative to control
Sequence of Dual specificity mitogen-activated protein kinase kinase 3 (Homo sapiens) (P46734 whole entry): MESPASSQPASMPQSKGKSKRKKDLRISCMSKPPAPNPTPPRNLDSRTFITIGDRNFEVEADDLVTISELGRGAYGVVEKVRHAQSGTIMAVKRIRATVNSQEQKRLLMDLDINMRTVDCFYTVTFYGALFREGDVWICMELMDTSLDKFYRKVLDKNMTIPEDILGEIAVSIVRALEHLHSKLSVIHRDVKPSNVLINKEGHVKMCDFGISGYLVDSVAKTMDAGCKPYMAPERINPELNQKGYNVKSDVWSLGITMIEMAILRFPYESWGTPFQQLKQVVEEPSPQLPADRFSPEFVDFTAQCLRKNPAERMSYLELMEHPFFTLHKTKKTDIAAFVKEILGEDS

HeLa S3 = test: Reversal of nocodazole-induced mitotic arrest in human HeLa S3 cells expressing histone H2B-GFP assessed as nuclear envelope reassembly at 10 uM measured for 20 to 60 mins by immunofluorescence analysis; format: functional, cell-based; details: time 20-60 min
[7] = Inhibition of Mps1 in nocodazole-treated Potoroo PTK2 cells expressing EyFP-tagged human Mad2 assessed as decrease in Mad2 recruitment to kinetochore at 10 uM incubated for 1 hr by fluorescence based imaging analysis relative to nocodazole; design: species or system Pt K2; details: Potorous tridactylus
Method in brief: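 PtK2 (male Potorous tridactylus kidney) cells stably expressing human Mad2-EYFP, cultured in Advanced MEM with 2% FBS. Cells were pretreated 1 h with 10 μM inhibitor or DMSO, then given DMSO or nocodazole (200 ng·ml⁻¹). Time-lapse imaging ran at 37°C from NEBD. Kinetochore Mad2-EYFP density was background-corrected and normalized. N=20–29 cells; 95% CI; Student's t test.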

HCT-116 [8] = test: Cytotoxicity against human HCT-116 cells assessed as loss of clonal survival at 5 to 10 uM incubated for 10 days by crystal violet staining based assay; format: functional, cell-based; details: dose 5-10 µM, time 10.0 day
Method in brief: (§1)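 Colony outgrowth: cells plated at 200 cells per 60-mm dish, exposed to compound or DMSO vehicle and stained with crystal violet after 10 days. HCT116 grown in McCoy's 5A; A549 and HeLa in DMEM; hTERT-RPE1 in DMEM/F-12. All media had 10% FBS and penicillin/streptomycin, 37°C, 5% CO2. Quantified from 3 independent experiments, mean + SD, Student's t test.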

[9] = biological target: Mitogen-activated protein kinase 1 (Homo sapiens, UniProt P28482); test: Inhibition of ERK2 (unknown origin) assessed as residual enzyme activity at 10 uM by Ambit kinase binding assay relative to control
Sequence of Mitogen-activated protein kinase 1 (P28482 whole entry): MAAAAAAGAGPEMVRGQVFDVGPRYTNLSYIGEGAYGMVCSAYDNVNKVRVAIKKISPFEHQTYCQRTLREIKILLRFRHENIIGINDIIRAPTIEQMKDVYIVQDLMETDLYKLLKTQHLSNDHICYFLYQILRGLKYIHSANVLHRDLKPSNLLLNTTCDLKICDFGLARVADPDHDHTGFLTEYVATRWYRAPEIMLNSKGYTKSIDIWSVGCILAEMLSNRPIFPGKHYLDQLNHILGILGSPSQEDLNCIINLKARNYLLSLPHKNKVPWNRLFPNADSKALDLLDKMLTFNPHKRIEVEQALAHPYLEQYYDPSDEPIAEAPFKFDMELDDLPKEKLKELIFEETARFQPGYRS

HCT-116 [10] = test: Antiproliferative activity against human HCT-116 cells with p53-/- at 10 uM measured after 96 hrs in presence of Z-VAD-FMK by Syto60 staining based assay; format: functional, cell-based
U2OS = test: Reversal of nocodazole-induced mitotic arrest in human U2OS cells assessed as decrease in cyclin B level at 0.3 to 10 uM incubated for 4 hrs by immunoblot analysis; format: functional, cell-based; details: dose 0.3-10 µM
UTRM10 [11] = test: Induction of chromosome mis-segregation in UTRM10 cells (unknown origin) expressing LAP-tagged Mps1 M602Q mutant co-transfected with H2B-EYFP at 10 uM by time-lapse microscopy; format: functional, cell-based
[12] = biological target: Dual specificity protein kinase CLK1 (Homo sapiens, UniProt P49759); test: Inhibition of CLK1 (unknown origin) assessed as residual enzyme activity at 10 uM by Ambit kinase binding assay relative to control
[13] = biological target: Cyclin-G-associated kinase (Homo sapiens, UniProt O14976); test: Binding affinity to GAK (unknown origin) assessed as dissociation constant by Ambit kinase binding assay
Sequence of Cyclin-G-associated kinase (O14976 whole entry): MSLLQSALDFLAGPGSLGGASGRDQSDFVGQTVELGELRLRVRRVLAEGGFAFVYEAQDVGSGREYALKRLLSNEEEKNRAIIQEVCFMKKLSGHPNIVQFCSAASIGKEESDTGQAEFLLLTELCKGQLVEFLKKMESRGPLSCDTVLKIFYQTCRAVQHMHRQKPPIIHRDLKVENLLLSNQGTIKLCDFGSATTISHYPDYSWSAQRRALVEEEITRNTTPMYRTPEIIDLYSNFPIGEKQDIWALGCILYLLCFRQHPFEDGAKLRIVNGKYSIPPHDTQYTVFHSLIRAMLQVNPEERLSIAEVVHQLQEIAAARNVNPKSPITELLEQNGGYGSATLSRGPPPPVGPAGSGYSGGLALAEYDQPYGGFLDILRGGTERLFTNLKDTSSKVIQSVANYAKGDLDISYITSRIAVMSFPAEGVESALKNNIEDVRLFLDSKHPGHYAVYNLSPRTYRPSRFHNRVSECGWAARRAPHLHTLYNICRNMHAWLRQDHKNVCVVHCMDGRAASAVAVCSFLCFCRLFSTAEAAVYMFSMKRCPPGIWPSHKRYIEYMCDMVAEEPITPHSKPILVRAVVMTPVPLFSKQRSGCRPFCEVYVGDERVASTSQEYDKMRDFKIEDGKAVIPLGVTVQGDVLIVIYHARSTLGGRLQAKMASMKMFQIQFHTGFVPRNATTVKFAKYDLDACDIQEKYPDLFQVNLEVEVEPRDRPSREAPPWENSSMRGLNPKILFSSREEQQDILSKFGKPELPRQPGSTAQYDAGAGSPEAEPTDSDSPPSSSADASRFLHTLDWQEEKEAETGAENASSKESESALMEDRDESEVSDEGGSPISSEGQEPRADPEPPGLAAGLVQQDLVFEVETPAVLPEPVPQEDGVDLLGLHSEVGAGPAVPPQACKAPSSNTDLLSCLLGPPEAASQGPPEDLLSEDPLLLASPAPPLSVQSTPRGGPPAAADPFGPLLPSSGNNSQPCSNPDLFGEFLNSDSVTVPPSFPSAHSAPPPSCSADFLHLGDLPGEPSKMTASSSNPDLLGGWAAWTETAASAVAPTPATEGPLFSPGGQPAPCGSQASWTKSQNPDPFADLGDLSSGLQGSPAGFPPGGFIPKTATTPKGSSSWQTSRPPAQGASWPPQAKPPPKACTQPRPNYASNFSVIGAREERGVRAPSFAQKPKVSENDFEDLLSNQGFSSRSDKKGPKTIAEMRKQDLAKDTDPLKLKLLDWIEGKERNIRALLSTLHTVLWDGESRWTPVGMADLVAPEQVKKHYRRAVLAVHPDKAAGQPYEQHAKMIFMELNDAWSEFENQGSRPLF

[14] = tested on: Proto-oncogene tyrosine-protein kinase receptor Ret (Homo sapiens), P07949 [V804M]; test: Inhibition of RET V804M mutant (unknown origin) assessed as residual enzyme activity at 10 uM by Ambit kinase binding assay relative to control
Sequence of Proto-oncogene tyrosine-protein kinase receptor Ret (Homo sapiens), P07949 [V804M] (P07949 whole entry V804M): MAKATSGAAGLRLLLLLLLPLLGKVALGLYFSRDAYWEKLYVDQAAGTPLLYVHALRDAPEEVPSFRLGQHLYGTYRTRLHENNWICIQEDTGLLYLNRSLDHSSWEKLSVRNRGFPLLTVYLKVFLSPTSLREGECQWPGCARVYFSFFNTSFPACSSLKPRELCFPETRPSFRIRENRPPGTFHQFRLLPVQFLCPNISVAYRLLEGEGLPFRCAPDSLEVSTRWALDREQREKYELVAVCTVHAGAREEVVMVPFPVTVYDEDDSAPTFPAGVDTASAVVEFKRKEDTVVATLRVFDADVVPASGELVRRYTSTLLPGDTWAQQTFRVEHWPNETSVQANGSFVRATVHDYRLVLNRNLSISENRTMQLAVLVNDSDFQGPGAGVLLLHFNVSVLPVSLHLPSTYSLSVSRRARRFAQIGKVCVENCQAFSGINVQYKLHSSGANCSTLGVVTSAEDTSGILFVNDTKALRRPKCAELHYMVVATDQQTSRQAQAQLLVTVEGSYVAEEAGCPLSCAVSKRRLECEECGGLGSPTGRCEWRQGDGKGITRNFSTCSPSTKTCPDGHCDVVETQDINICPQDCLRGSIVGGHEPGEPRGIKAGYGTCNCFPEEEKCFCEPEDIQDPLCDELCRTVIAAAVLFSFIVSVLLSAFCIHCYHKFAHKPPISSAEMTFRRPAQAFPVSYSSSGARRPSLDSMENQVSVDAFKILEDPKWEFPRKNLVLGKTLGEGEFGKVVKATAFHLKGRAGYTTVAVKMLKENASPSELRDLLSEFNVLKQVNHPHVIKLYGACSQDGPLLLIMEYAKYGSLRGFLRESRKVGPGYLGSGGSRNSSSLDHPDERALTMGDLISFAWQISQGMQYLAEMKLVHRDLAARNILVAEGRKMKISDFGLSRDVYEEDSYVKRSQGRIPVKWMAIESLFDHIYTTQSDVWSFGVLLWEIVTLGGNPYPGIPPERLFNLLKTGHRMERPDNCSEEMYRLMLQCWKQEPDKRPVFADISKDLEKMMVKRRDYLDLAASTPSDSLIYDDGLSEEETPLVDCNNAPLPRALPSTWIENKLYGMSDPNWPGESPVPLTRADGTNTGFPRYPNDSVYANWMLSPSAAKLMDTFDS

TERT-RPE1 = test: Antiproliferative activity against hTERT-RPE1 cells at 10 uM incubated for 4 days by Syto60 staining based assay; format: toxicity, cell-based; details: human, tert-rpe1, 96 h, time 4 day
HCT-116 [15] = test: Induction of aneuploidy in human HCT-116 cells at 10 uM incubated for 4 days by FACS analysis; format: functional, cell-based; details: time 4.0 day
Method in brief: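 HCT116 cells were treated with 10 μM compound or DMSO vehicle for the indicated times up to 96 h, then DNA content was profiled by flow cytometry.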

HeLa = test: Antiproliferative activity against human HeLa cells at 10 uM measured after 96 hrs in presence of Z-VAD-FMK by Syto60 staining based assay; format: functional, cell-based
UTRM10 [16] = test: Effect on centrosome overduplication in hydroxyurea-treated UTRM10 cells (unknown origin) at 10 to 25 uM incubated for 48 hrs by centrin staining based analysis; details: dose 10-25 µM
A549 = test: Antiproliferative activity against human A549 cells assessed as loss of clonal survival upto 10 uM incubated for 10 days by crystal violet staining based assay; format: functional, cell-based; details: time 10.0 day; method in brief: as §1
[17] = biological target: Proto-oncogene tyrosine-protein kinase ROS (Homo sapiens) (UniProt P08922); test: Inhibition of ROS1 (unknown origin) assessed as residual enzyme activity at 10 uM by Ambit kinase binding assay relative to control
[18] = biological target: Serine/threonine-protein kinase 33 (Homo sapiens, UniProt Q9BYT3); test: Inhibition of STK33 (unknown origin) assessed as residual enzyme activity at 10 uM by Ambit kinase binding assay relative to control
HCT-116 [19] = test: Antiproliferative activity against human HCT-116 cells with p53-/- assessed as loss of clonal survival upto 10 uM incubated for 10 days by crystal violet staining based assay; format: functional, cell-based; details: time 10.0 day; method in brief: as §1
[20] = Inhibition of Mps1 in Potoroo PTK2 cells expressing EyFP-tagged human Mad2 assessed as reduction in time spent in mitosis at 10 uM incubated for 1 hr by fluorescence based imaging analysis relative to control; design: species or system Pt K2; details: Potorous tridactylus
Method in brief: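 Randomly cycling PtK2 cells stably expressing hsMad2-EYFP were pretreated 1 h with 10 μM inhibitor, DMSO or no treatment. Time-lapse imaging at 37°C, 5% CO₂ scored mitotic duration from NEB to NER. Average time was reported (N=26–29); 95% CI; Student's t test.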

HCT-116 [21] = test: Antiproliferative activity against human HCT-116 with p53+/+ cells at 10 uM incubated for 4 days by Syto60 staining based assay; format: functional, cell-based; details: time 4.0 day
Method in brief: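 Proliferation read by Syto60 nucleic acid stain fluorescence (excitation 635 nm, emission 695 nm) after treatment for up to 96 h. Each time point normalized to its DMSO control. Mean ± SD from 4 independent experiments. Cells kept at 37°C, 5% CO2 in 10% FBS-supplemented medium.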

Activity [1]: 3.4% | Activity [2]: 11% | Activity [3]: 0.6% | Activity [4]: 26% | Activity [5]: 12% | Activity [6]: 6%
SMILES: O=C1c2ccccc2-c2n[nH]c3cccc1c23

Activity [9]: 6% | Activity [12]: 17% | Kd [13]: 1.1 µM | Activity [14]: 0.5% | Activity [17]: 12% | Activity [18]: 12%
SMILES: COc1cc(N2CCC(O)CC2)ccc1Nc1cc(Nc2ccccc2S(=O)(=O)C(C)C)c2cc[nH]c2n1
Activity (HeLa S3): Active | inhibition at 10 µM [7]: 70% | Activity (HCT-116 [8]): Active | Activity (HCT-116 [10]): Active | Activity (U2OS): Active | Activity (UTRM10 [11]): inactive | Activity (TERT-RPE1): Toxic | Activity (HCT-116 [15]): Active | Activity (HeLa): Active | Activity (UTRM10 [16]): inactive | Activity (A549): Active | Activity (HCT-116 [19]): Active | inhibition at 10 µM [20]: ~40% | Activity (HCT-116 [21]): Active
